Hits are enriched below; roughly 29% of the tested compounds scored in any of these assays.
Ecoli WT expand = growth inhibitors of wild-type E. coli, primary screen, strain BW25113, expanded library, OD600. OD600 absorbance. growth inhibition, % at 100 µM. 0.15% of 98,000 active. AID 710, 2007;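 active means growth inhibition above about 50% at one test dose, limit read from the data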;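 further: growth measured after 20 h incubation at 37 °C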
CYP2C19 activ = human CYP2C19 activators, primary screen, biochemical, luminescence | activation factor at 5 µM | AID 1025, 2008 | recombinant CYP2C19, luciferin-H EGE luminescence; active compounds read high; 0 = fully inhibited enzyme, 1 = untreated enzyme | Cytochrome P450 2C19 (Homo sapiens), P33261 | 96,000 tested, under 10 active;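 active means activation factor of at least 2 at 5 µM in the primary screen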;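 further: 0 = wells with 2.5 mM tranylcypromine and 1 = vehicle-only wells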
CYP2C9 activ = human CYP2C9 activators, primary screen, biochemical, luminescence; Cytochrome P450 2C9 (Homo sapiens), P11712; activation factor at 5 µM; recombinant CYP2C9, luciferin-H conversion; active compounds read high; factor 1 = untreated enzyme, 0 = blocked; 1.4% of 96,000 active; AID 1024, 2008;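 active means activation factor of 2 or more for CYP2C9 at a 5 µM dose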;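 further: 0 = sulfaphenazole-blocked wells and 1 = vehicle-only wells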
Target sequence (P11712 whole entry, looked up): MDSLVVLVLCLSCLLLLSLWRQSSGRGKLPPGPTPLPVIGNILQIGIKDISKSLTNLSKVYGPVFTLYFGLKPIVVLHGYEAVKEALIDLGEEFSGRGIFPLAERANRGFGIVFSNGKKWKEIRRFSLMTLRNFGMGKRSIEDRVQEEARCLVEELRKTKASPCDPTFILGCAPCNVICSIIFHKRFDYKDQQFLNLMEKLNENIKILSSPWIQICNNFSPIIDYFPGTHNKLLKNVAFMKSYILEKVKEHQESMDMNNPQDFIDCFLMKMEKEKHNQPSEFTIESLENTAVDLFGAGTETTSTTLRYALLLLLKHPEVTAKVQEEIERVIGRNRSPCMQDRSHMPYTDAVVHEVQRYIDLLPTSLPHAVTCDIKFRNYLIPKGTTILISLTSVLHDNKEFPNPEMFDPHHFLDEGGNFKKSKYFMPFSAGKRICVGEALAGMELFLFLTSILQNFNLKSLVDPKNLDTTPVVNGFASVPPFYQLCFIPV
CYP2C9 inhib = blockers of cytochrome P450 2C9 activity – biochemical, luminescence, ADME assay, primary screen. AID 777, 2007. 20% of 96,000 active. inhibition, % at 5 µM. CYP2C9 Supersomes, luciferin-H conversion. P11712;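 active means blocking of liver enzyme CYP2C9 beyond about 50% at 5 µM, limit read from the data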
CYP2C19 inhib = blockers of cytochrome P450 2C19 activity – biochemical, luminescence, ADME assay, primary screen; P33261; CYP2C19 Supersomes, luciferin-H EGE luminescence, 30 min; inhibition, % at 5 µM; 21% of 96,000 active; AID 778, 2007;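 active means CYP2C19 inhibition above a set limit at 5 µM in the primary screen, cut at about 50% in these data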;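 further: plate controls were negative control wells for no effect and 2.5 mM tranylcypromine positive control for full effect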
Ecoli tolC = growth inhibitors of E. coli tolC mutant, primary screen, strain BW25113 ΔtolC::kan, 384-well; OD615; growth inhibition, % at 10 µM (by protocol); AID 573, 2007; 2.2% of 65,000 active;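 active means growth inhibition at or above a cutoff equal to the mean over every tested compound plus 3 SD, cut at about 60% in these data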;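 further: growth measured after 20 h incubation at 37 °C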
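Test system: tolC-deleted E. coli BW25113; medium: LB with kanamycin 50 µg/mL; compound: single-point testing at 10 µM; incubation: 20 h compound exposure of bacteria at 37 °C; signal: OD at 615 nm; evaluation: growth inhibition in percent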
* = called active by the depositor; nt = no result given.

SMILES	Ecoli WT expand	CYP2C19 activ	CYP2C9 activ	CYP2C9 inhib	CYP2C19 inhib	Ecoli tolC
Cc1nc2ncnn2c(C)c1CCC(=O)NCc1ccco1	-3	0.9	1	2	10	-1
CCCCNC(=S)Nc1ccccc1F	7	0.7	0.9	7	29	nt
CS(=O)(=O)N1CCC(C(=O)NCC2CCCO2)CC1 (stereo unspecified)	0	1	1.1	-8	-2	-7
COC(=O)C1=C(C)NC2=C(C(=O)CCC2)C1c1cccc(C)n1 (stereo unspecified)	-5	0.9	1.2	-20	9	5
C=CCN1C(c2ccccc2)=CS/C1=C(\C#N)c1nnc2n1CCCCC2	0	0.2	0.7	27	83*	6
COC(=O)Cc1ccc(NC(=O)c2ccc(Br)o2)cc1	7	0.6	0.6	36	40	0
Cc1ccc(S(=O)(=O)NC(=O)Nc2nnc(C3CC3)s2)cc1	3	1	0.9	5	5	nt
CCCCSc1nnc2c(n1)OC(C(=O)c1ccccc1)Nc1ccccc1-2 (stereo unspecified)	-6	0.5	0.1	87*	49	nt
COc1ccc(C2C(C(C)=O)=C(C)N=c3s/c(=C\c4ccco4)c(=O)n32)c(OC)c1 (stereo unspecified)	-17	0.5	0.2	78*	53*	30
CNc1nnc(-c2cc3ccccc3oc2=O)s1	-6	0.8	0.9	12	16	-3
O=C(c1ccc(Br)o1)N1CCN(c2ncccn2)CC1	0	0.8	0.7	26	17	nt
COc1ccc(NC(=O)CSc2ncn(-c3ccccc3)n2)cc1Cl	-2	0.6	0.6	37	37	34
Cn1c(-c2c(N)n(CCc3ccccc3)c3nc4ccccc4nc23)nc2ccccc21	-21	0.4	0	100*	58*	nt
CCOC(=O)N1CCN(C(=O)CSCC(=O)Nc2nc(-c3ccc(Cl)s3)cs2)CC1	nt	nt	nt	nt	nt	-10
CCOC(=O)Nc1cc(C(=O)OC)cc(C(=O)OC)c1	-2	0.9	0.8	20	9	-3
O=C(NCc1ccc(F)cc1)c1cc2c(s1)CCCC2	1	0.6	0.5	53*	36	nt
COCCCNC(=O)CC(NS(=O)(=O)c1ccc(OC)cc1)c1ccc(OC)cc1 (stereo unspecified)	0	0.8	1.1	-7	17	-4
CSc1ccc(Cl)c(C(=O)Nc2ccc(OCC(N)=O)cc2)c1	3	1	1.4	-44	3	nt
CCCn1nc(C(=O)NCC(C)(C)N2CCOCC2)c2ccccc2c1=O	2	0.9	1	-2	13	nt
CC(C)c1ccccc1N=C1SCCN1C1CCS(=O)(=O)C1 (stereo unspecified)	9	0.4	0.7	31	58*	6
Cc1nn(-c2ccccc2)c(C)c1C(=O)OCC(=O)Nc1ccc2c(c1)OCO2	-3	0	0.1	89*	95*	17
COc1ccccc1N(CC(=O)NCCc1ccccc1)S(C)(=O)=O	-3	0.6	0.8	18	38	-10
Cc1cccc(NC(=O)Cc2ccc(F)cc2)c1	8	0	0.4	58*	96*	nt
Cc1ccc(S(=O)(=O)/N=C(\Sc2ccccc2)c2ccccc2)cc1	-4	0.7	0.4	62*	34	nt
CCOC(=O)c1c(-c2ccc(C)o2)csc1NC(=O)CSc1nnc(C)s1	-12	0.1	0	96*	88*	53
SMILES	Ecoli WT expand	CYP2C19 activ	CYP2C9 activ	CYP2C9 inhib	CYP2C19 inhib	Ecoli tolC
Cc1ccc2c(c1)NC(=O)C(CC(=O)NC1CCCCC1C)O2 (stereo unspecified)	1	0.9	1.2	-23	6	1
CCOC(=O)C1=C(CSc2nc(C)cc(C)c2C#N)OC(N)=C(C#N)C1c1ccccc1 (stereo unspecified)	-2	0.3	0.2	81*	75*	nt
CC1CCN(CCCNC(=O)c2cc3sccc3n2C)CC1	6	1.1	1	-2	-14	7
COc1cc(C(=O)N2CCN(S(=O)(=O)c3ccc(C)cc3)CC2)ccc1OCc1c(C)noc1C	-6	0.3	0.4	56*	70*	4
C=CCN(C(=O)CN1CCOCC1)c1nc(C)c(-c2ccccc2)s1	4	0.3	0.7	32	70*	8
CCN(CC)Cc1c(CC(C)C)oc(C)c1C(=O)O	-2	1.1	1.2	-16	-9	nt
CN(Cc1nc(-c2ccncc2)no1)S(=O)(=O)c1ccc(Cl)cc1	-10	0	0.1	93*	96*	-4
Cc1ccccc1Cn1cnc2c(cnn2C(C)(C)C)c1=O	13	0.3	0.7	27	68*	11
C=CCC(CC=C)(NC(=O)c1ccccc1)c1ccccc1	-3	0.5	0.8	19	45	nt
C/C(N)=C(/C#N)C(=O)CSc1nnnn1-c1ccc(C)cc1	-12	0.5	1.2	-20	52*	0
CCOP(=O)(OCC)C(C#N)=C1SCN(c2ccc(Cl)cc2)CS1	16	0.7	0.4	61*	32	nt
Cc1ccc(CNS(=O)(=O)/C=C/c2ccc3c(c2)OCO3)cc1	5	0	0.8	19	99*	nt
COc1ccc2c(C)cc(SCc3c(C)noc3C)nc2c1	-12	0.5	0.4	57*	50*	nt
CCOC(=O)c1[nH]c2ccc(OC)cc2c1N=CN(C)C	4	0.9	0.9	11	7	2
CC(C)OC(=O)c1c(NC(=O)c2cccs2)sc2c1CCCC2	-11	1	0.3	74*	-4	3
CCCC(=O)NCCCc1nc2ccccc2n1CC	-4	1	1.7	-71	-2	-18
CC(=O)c1ccc(NS(=O)(=O)c2ccccc2)cc1	3	0.4	0.2	79*	61*	4
O=C(O)CCC(=O)NNC(=O)CCC(=O)NCc1ccccc1	1	0.9	0.9	11	13	nt
NC1=NC2(CCN(Cc3ccccc3)CC2)n2c(nc3ccccc32)N1	3	0.7	0.4	57*	26	4
CC1(c2cnc(Nc3ccccc3)s2)CCC(=O)O1 (stereo unspecified)	-3	0.7	2.1*	-105	31	3
CCc1c(C)nc(SCC(=O)N2CCc3ccccc32)[nH]c1=O	1	0.9	0.9	9	8	-9
CCC(=O)N(CC(=O)Nc1sc(C)c(C)c1C(N)=O)C1CCCCC1	3	1	1	4	2	nt
CC(=O)C1=NN(c2ccccc2)C2(S1)S/C(=C\c1ccccc1)C(=O)N2c1ccccc1 (stereo unspecified)	-17	1.1	0.4	58*	-15	nt
COCCCn1c(SCC(=O)Nc2nnc(C)s2)nnc1-c1ccoc1C	-3	0.9	0.2	82*	15	16

Screening results deposited in PubChem by several laboratories.
